# Rev-erbA mod – modulators of Rev-erb alpha DNA binding, primary screen, biochemical, FITC-DNA, fluorescence polarization, uHTS; Nuclear receptor subfamily 1 group D member 1 (Homo sapiens), P20393; Rev-erbα–FITC-DNA binding, 90 min; activity, % at 10 µM; 370,000 tested, 0.79% active;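 active = activity above about 14%, limit read from the data; passing the limit was not always enough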;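 also: 0% = DMSO wells with 35 nM protein and 100% = DMSO wells with 750 nM protein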
# NR2E3 ag-1 – NR2E3 agonists in two-hybrid cells, primary screen, cell-based, luminescence, CHO-S, Gal4-NCOR/VP16-NR2E3; AID 602229, 2012; inhibition of corepressor binding, % at 3.98 µM; 360,000 tested, 0.35% active; Photoreceptor-specific nuclear receptor (Homo sapiens), Q9Y5X4; luciferase;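 active = inhibition above the mean of all tested compounds plus 3 SD, cut at about 70% in these data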;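 also: 0% = DMSO with NR2E3 transfected cells and 100% = cells lacking NR2E3 construct; higher means lower luciferase signal from less NR2E3 corepressor binding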
# PG9 binder – binders of HIV-1 gp120 antibody PG9, primary screen, biochemical, TR-FRET; inhibition, % at 6.7 µM; 360,000 tested, 0.43% active; HIV-1 gp120 / PG9 antibody interaction; TR-FRET gp120-PG9 antibody binding; AID 624416, 2012; in the data active = inhibition above about 8.5%
# MC4R ag barr – MC4R agonists recruiting beta-arrestin, primary screen, cell-based, luminescence, agonist arm of biased-ligand search. Melanocortin receptor 4 (Homo sapiens), P32245. U2OS MC4R beta-arrestin complementation; percent of melanotan II response, DMSO zero. activation, % at 8.9 µM. 360,000 tested, 0.98% active. AID 540308, 2011;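 active = activation above a per-plate cutoff, the mean activation of sample wells on that plate plus 3 SD, cut at about 8% in these data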
# Target sequence (P32245 whole entry, looked up): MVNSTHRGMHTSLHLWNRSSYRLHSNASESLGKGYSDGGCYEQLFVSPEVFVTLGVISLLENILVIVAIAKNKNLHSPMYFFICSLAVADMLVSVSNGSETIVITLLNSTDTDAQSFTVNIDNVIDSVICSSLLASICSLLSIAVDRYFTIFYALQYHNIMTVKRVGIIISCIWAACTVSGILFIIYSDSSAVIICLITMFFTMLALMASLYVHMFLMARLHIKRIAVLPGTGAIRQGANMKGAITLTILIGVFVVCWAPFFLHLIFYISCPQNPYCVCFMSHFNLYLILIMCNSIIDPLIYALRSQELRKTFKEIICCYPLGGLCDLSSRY
# MC4R antagonist – MC4R antagonists of cAMP signaling, primary screen, cell-based, TR-FRET, antagonist arm of biased-ligand search. 360,000 tested, 0.48% active. Melanocortin receptor 4 (Homo sapiens), P32245. AID 540295, 2011. inhibition, % at 6.5 µM. MC4R-expressing cells, MTII-stimulated cAMP, LANCE TR-FRET;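 active = inhibition above its plate's cutoff, the mean of tested wells on that plate plus 3 SD, cut at about 29% in these data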;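 also: 0% = Melanotan II alone and 100% = Melanotan II plus saturating MCL0020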
#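 System: U2OS cells stably expressing human melanocortin 4 receptor (MC4R). Reagent: Melanotan II challenge after compound preincubation. Doses: 6.5 µM. Times: 30-min compound, 1-h challenge, 1-h detection, room temperature. Measured by: TR-FRET with Eu-cAMP and labeled anti-cAMP, 671 nm. Replicates: singlicate.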
# NR2E3 ag-2 – inhibitors of NR2E3-RetCOR corepressor binding, primary screen, NR2E3 agonist project, biochemical, TR-FRET, GST-NR2E3, biotin-RetCOR; inhibition of corepressor binding, % at 4.78 µM; AID 2300, 2010; 1536-well; 320,000 tested, 0.12% active;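 active = percent inhibition above the cutoff of mean plus 3 SD of all tested compounds, set per screening campaign, cut at about 20% in these data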;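 also: 0% = DMSO wells and 100% = biotin wells as full block of FRET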
#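 Test system: GST-NR2E3 and biotin-RetCOR proteins | Quantity: 1.35 nM GST-tagged NR2E3 final | Medium: Tris pH 7.5 | Also added: 7 nM biotin-RetCOR | Dosing: Compound at 4.8 µM, single dose | Timing: 5 h at 4 °C | Detection: Time-resolved FRET | Read-out basis: Percent inhibition | Benchmarks: Biotin wells as high control, 0.6% DMSO wells as low control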
# PG9 binder conf – binders of anti-gp120 antibody PG9, confirmation, biochemical, TR-FRET; shares compounds with PG9 binder; TR-FRET PG9 antibody binding; inhibition, % at 6.7 µM; 1,500 tested, 90% active; in the data active = inhibition above about 9%
# PGV04 counter – binders of control antibody PGV04, counter-screen for PG9 antibody binder project, biochemical, TR-FRET, distinct HIV envelope site | AID 651604, 2012 | inhibition, % at 6.7 µM | shares compounds with PG9 binder | 1,500 tested, 95% active | TR-FRET PGV04 antibody-gp120 binding; in the data active = inhibition above about 9.5%
# PG9 bind DR – small-molecule binders of antibody PG9, dose response, biochemical, TR-FRET, HIV-1 gp120 antibody; TR-FRET PG9 antibody-gp120 binding inhibition; IC50, µM; 95 tested, under 10 active; AID 651848, 2012; shares compounds with PG9 binder; in the data active = IC50 below about 10 µM
# PGV04 binding DR – binders of control antibody PGV04, dose response, counter-screen for PG9 antibody binder project, biochemical, TR-FRET, distinct HIV envelope site. TR-FRET binding to control antibody PGV04. 95 tested, 20% active. IC50, µM. AID 651937, 2012. shares compounds with PG9 binder
# PG126 DR counter – binders of control antibody PG126, dose response, counter-screen for PG9 antibody binder project, biochemical, TR-FRET, distinct HIV envelope site; IC50, µM; TR-FRET binding to antibody PG126, counterscreen; 95 tested, 20% active; AID 651939, 2012; shares compounds with PG9 binder
# An asterisk follows results filed as active; i = inactive; nt = no result given. Only some compounds are listed: those with a hit (about 2.7% of all), similar ones and a draw of the others. Rule as the data show it, unless noted: active = IC50 below about 9 µM; inactive = the rest.
SMILES,Rev-erbA mod,NR2E3 ag-1,PG9 binder,MC4R ag barr,MC4R antagonist,NR2E3 ag-2,PG9 binder conf,PGV04 counter,others
CCN(CC)CC(=O)Nc1c(C)cccc1C,7,nt,-2,0,3,nt,nt,nt,
Cc1cc(SCC(=O)NCC2CCCO2)nc2ccccc12 (centres undefined),7,8,12*,-4,2,8,17*,20*,
COc1cc(/C=N/N=C2\CC3CCC2(C)C3(C)C)ccc1O (centres undefined),5,-8,0,-1,-3,0,nt,nt,
COc1ccc(OC)c2c1sc(=NC(=O)c1cccc(N3C(=O)CCC3=O)c1)n2C,23,-23,52*,0,-4,5,65*,82*,
CCOC(=O)CN(C(=O)Cn1nnc(-c2ccc(OC)cc2)n1)C(C(=O)NC1CCCC1)c1ccc(F)cc1 (centres undefined),3,0,-2,-1,5,2,nt,nt,
Nc1nc(-c2cccnc2)nn1C(=O)Cc1ccccc1,-2,-3,2,1,18,1,nt,nt,
O=C1C(=O)N(Cc2ccncc2)C(c2ccccc2F)/C1=C(\O)c1ccc2c(c1)OCCO2 (centres undefined),1,1,16*,-1,3,7,32*,31*,PG9 bind DR=i;PGV04 binding DR=5.3*;PG126 DR counter=7.8*
Cc1cc(/C=N/n2c(COc3ccccc3C)nc3ccccc3c2=O)c(O)c([N+](=O)[O-])c1,-26,-33,0,-2,5,-1,nt,nt,
CCOC(=O)N1CCC(NC(=O)c2cc(-c3ccc(OC)cc3)nc3ccccc23)CC1,6,-20,9.5*,-1,7,0,8,11*,
CC(C)(C)Cc1nnc(NS(=O)(=O)c2ccccc2)s1,3,-14,9.0*,-1,9,6,11*,17*,
COc1ccccc1C(=O)Nc1nnc(S(=O)(=O)N2CCCCC2)s1,0,-53,36*,-3,0,2,35*,42*,
CC(=O)Nc1ccc(NC2=C/C(=N/S(=O)(=O)c3cccs3)c3ccccc3C2=O)cc1,-1,17,-9,-2,-6,3,nt,nt,
CCn1c(=S)[nH]c2nc3c(cc2c1=O)CCCC3,17,-19,22*,-1,-2,9,10*,9.9*,PG9 bind DR=>67;PGV04 binding DR=i;PG126 DR counter=i
O=C(COC(=O)c1ccc2c(c1)OCO2)NCc1ccc(Cl)cc1,3,-10,12*,-3,-1,7,6,19*,
COc1ccc(NC(=O)C2CCCN(S(=O)(=O)c3ccc4[nH]c(=O)ccc4c3)C2)cc1 (centres undefined),8,-11,9.6*,0,12,-1,18*,26*,
O=C(Nc1ccc(F)cc1Cl)c1ccc2c(=O)n3c(nc2c1)CCCCC3,19,16,29*,-1,0,2,30*,9.7*,PG9 bind DR=>67;PGV04 binding DR=i;PG126 DR counter=i
COc1ccc(N2CCN(C(=O)CSc3nnc4n3C(C)(C)Cc3ccccc3-4)CC2)cc1,-7,4,2,-1,-4,0,nt,nt,
CCCc1cc(=O)oc2cc(OCC(=O)Nc3ccc(S(N)(=O)=O)cc3)ccc12,11,8,18*,0,0,1,24*,22*,PG9 bind DR=>67;PGV04 binding DR=>67;PG126 DR counter=>67
COc1ccc(C)cc1S(=O)(=O)Nc1cc2c3c(c1)CCN3C(=O)CC2,5,-8,1,-2,7,3,nt,nt,
c1ccc(Nc2nc(-c3ccccc3)nc3ccccc23)cc1,4,24,-1,1,1,2,nt,nt,
C#CCOCCOCCOCCNc1nc(N2CCN(C(=O)CCCCCCCCCCNC(=O)[C@H](CCCCN)n3cc(CCCC(=O)O)nn3)CC2)nc(N2CCN(C(=O)CCCCCCCCCCNC(=O)[C@H](CCCN=C(N)N)n3cc(C[C@@H](C)CC)nn3)CC2)n1,nt,-18,nt,-1,4,2,nt,nt,
COc1ccc(SCCN2CC[C@@H](C)CCC2=O)cc1,5,-29,-2,0,-1,2,nt,nt,
Cc1cccc(NC(=O)CSc2cccc[n+]2[O-])c1C,-8,-5,16*,-2,-2,nt,9.3*,11*,
O=c1c2ccccc2c2ccccc2c(=O)n1Cc1ccc2c(c1)OCO2,1,-34,0,0,-4,nt,nt,nt,
CCc1nnc(NC(=O)c2ccc(Cl)c(S(=O)(=O)N3CCc4ccccc4C3)c2)s1,21,-7,20*,7,-2,1,24*,34*,
CC(C)CCC(C)NC(=O)C1CCN(S(=O)(=O)/C=C/c2ccccc2)CC1 (centres undefined),2,13,1,-1,1,1,nt,nt,
CCOC(=O)COc1cccc2c(=O)n(CC(=O)N3CCc4ccccc43)ccc12,15,-11,14*,0,-7,0,21*,25*,
Cc1cnc(NC(=O)CCCSc2nc3ccccc3s2)s1,7,14,13*,3,8,6,18*,25*,
COc1ccc(-n2c(=S)[nH]c3cc(C(=O)NCc4ccccc4)ccc3c2=O)c(OC)c1,3,5,1,2,22,0,nt,nt,

# Screening data (PubChem)
